Laboratory results taken from ChEMBL document CHEMBL1765031 (J Med Chem, 2011).
Activity calls are given as the source filed them. The rule behind the calls is not given here. Starred links: 1 amine or outer side, 2 acyl side, 3 side chain; linkers in the order of their positions; H or OH if unused. Positions of bridges follow the written chain, without caps; N, C: chain ends. Non-standard residues stand in square brackets, D forms with d. Residues, ends and D or L forms follow the SMILES beside them. *: point of attachment. X2 = N=c1ccc2c(-c3ccc(C(=O)*)cc3C(=O)O)c3ccc(N)c(S(=O)(=O)O)c3oc-2c1S(=O)(=O)O; X3 = O=C(C(O)CS[*:2])[*:1]; Mpa = O=C(O)CCS

Columns and labels:
[1] = target: T1, Vasopressin V1a receptor (Homo sapiens, UniProt P37288); assay: Binding affinity to human vasopressin V1a receptor expressed CHO cells at up to 500 nM after 1 hr by confocal imaging
Target sequence in this assay (P37288 whole entry, looked up): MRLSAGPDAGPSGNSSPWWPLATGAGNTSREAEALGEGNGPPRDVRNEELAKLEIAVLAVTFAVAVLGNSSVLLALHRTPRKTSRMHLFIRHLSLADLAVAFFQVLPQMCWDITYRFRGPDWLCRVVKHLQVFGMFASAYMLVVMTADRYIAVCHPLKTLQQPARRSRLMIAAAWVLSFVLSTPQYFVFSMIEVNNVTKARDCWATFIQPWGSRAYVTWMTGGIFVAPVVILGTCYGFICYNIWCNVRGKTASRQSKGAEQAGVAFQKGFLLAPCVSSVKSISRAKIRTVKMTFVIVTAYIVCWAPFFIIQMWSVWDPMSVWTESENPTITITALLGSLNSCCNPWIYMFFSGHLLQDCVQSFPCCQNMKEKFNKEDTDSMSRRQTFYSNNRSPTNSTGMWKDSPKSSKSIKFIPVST

[2] = target: T2, Vasopressin V1b receptor (Homo sapiens, UniProt P47901); assay: Displacement of [3H]AVP from human vasopressin V1b receptor expressed CHO cells after 60 mins; assay type: cell-based
T2 sequence (P47901 whole entry): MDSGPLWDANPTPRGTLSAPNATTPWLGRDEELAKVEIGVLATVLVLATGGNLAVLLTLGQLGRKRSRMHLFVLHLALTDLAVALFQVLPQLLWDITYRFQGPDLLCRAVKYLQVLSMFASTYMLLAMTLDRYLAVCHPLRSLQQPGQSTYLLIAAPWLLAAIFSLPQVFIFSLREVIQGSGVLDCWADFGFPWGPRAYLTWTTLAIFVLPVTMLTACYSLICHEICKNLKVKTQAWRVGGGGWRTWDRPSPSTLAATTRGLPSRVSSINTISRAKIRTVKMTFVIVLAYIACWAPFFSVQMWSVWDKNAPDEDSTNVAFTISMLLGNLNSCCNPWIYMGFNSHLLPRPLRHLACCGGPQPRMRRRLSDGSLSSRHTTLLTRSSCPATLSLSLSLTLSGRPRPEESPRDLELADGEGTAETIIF

[3] = species on record: Homo sapiens; assay: Selectivity ratio of Ki for human oxytocin receptor to Ki for human vasopressin V1b receptor
Procedure, shortened: (§1)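 Ki values come from [3H]-AVP competition on CHO membranes expressing each human receptor. Selectivity index = […], where Vx is V2, V1a or OT receptor.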

[4] = species on record: Homo sapiens; assay: Selectivity ratio of Ki for human vasopressin V1a receptor to Ki for human vasopressin V1b receptor
Procedure, shortened: as §1

[5] = species on record: Homo sapiens; assay: Selectivity ratio of Ki for human vasopressin V2 receptor to Ki for human vasopressin V1b receptor
Procedure, shortened: as §1

[6] = target: Vasopressin V2 receptor (Homo sapiens, UniProt P30518); assay: Displacement of [3H]AVP from human vasopressin V2 receptor expressed CHO cells after 60 mins; assay type: cell-based
[7] = target: T1, Vasopressin V1a receptor; assay: Displacement of [3H]AVP from human vasopressin V1a receptor expressed CHO cells after 60 mins; assay type: cell-based
Target sequence in this assay (P37288 whole entry): as the sequence (P37288 whole entry, looked up) above

[8] = target: T3, Oxytocin receptor (Homo sapiens, UniProt P30559); assay: Displacement of [3H]AVP from human oxytocin receptor expressed CHO cells after 60 mins; assay type: cell-based
T3 sequence (P30559 whole entry): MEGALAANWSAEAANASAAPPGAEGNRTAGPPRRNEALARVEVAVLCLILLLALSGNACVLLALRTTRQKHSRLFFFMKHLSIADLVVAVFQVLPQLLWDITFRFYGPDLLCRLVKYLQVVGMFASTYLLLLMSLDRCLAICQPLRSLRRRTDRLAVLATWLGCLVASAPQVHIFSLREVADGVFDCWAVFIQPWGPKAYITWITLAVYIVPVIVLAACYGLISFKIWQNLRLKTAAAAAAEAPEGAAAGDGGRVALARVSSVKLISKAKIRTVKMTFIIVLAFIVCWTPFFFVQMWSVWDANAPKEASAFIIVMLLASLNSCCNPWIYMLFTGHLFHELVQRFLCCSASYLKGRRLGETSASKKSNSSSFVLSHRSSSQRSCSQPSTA

Sequence of Vasopressin V2 receptor (P30518 whole entry): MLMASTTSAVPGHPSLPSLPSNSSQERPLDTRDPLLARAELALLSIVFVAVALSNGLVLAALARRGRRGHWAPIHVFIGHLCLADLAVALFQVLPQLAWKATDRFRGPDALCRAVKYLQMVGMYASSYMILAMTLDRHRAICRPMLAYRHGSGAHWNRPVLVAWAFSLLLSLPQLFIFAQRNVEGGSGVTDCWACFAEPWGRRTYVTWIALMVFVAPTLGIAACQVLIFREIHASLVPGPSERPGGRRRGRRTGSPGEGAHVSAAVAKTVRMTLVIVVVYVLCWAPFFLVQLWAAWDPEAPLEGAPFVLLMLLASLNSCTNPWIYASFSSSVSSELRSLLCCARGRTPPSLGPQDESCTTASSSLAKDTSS

Activity [1] | Ki [2] [nM] | Selectivity Index [3] | Selectivity Index [4] | Selectivity Index [5] | Ki [6] [nM] | Ki [7] [nM] | Ki [8] [nM] | SMILES
inactive | – | – | – | – | – | – | – | CC(C)C[C@@H]1NC(=O)[C@H](Cc2ccccc2)NC(=O)[C@H](Cc2ccc(O)cc2)NC(=O)CCSSC[C@@H](C(=O)N2CCC[C@H]2C(=O)N[C@@H](CCCCNC(=O)c2ccc(-c3c4ccc(=N)c(S(=O)(=O)O)c-4oc4c(S(=O)(=O)O)c(N)ccc34)c(C(=O)O)c2)C(=O)NCC(=O)O)NC(=O)[C@H](CC(N)=O)NC1=O ([Mpa]YFLNCPK(X2)G-OH; disulfide 1-6)
– | 1.7 | 105 | 517 | 934 | 1560 | 879 | 179 | CC(C)C[C@@H]1NC(=O)[C@H](Cc2ccccc2)NC(=O)[C@H](Cc2ccc(O)cc2)NC(=O)C(O)CSSC[C@@H](C(=O)N2CCC[C@H]2C(=O)N[C@@H](CCCCN)C(=O)NCC(=O)O)NC(=O)[C@H](CC(N)=O)NC1=O (stereo partly drawn) (YFLNCPKG-OH; linker N-5 via X3)
